Reference: ChEMBL document CHEMBL2424622, “Development of amino-pyrimidine inhibitors of c-Jun N-terminal kinase (JNK): kinase profiling guided optimization of a 1,2,3-benzotriazole lead” (Bioorg Med Chem Lett, 2013)

Tests used:
[1] = target: Ephrin type-A receptor 2 (Homo sapiens) (UniProt P29317); assay: Competitive binding affinity to EPHA2 (unknown origin) at 10 uM in presence of ATP relative to control
Method in brief: (§1)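 In vitro ATP-site competition binding assay, part of profiling against a diverse panel of 128 kinases. Each compound was tested at a single concentration of 10 µM. Kinome selectivity was summarized as S15 selectivity scores.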

[2] = target: Death-associated protein kinase 3 (Homo sapiens, UniProt O43293); assay: Competitive binding affinity to DAPK3 (unknown origin) at 10 uM in presence of ATP relative to control
Method in brief: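 In vitro ATP-site competition binding assay across a diverse panel of 128 kinases, with each compound tested at a single concentration. Kinase binding is expressed relative to control.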

[3] = target: Focal adhesion kinase 1 (Homo sapiens) (UniProt Q05397); assay: Competitive binding affinity to PTK2 (unknown origin) at 10 uM in presence of ATP relative to control
Method in brief: (§2)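 In vitro ATP-site competition binding assay across a diverse panel of 128 kinases, with compound tested at a single concentration. Kinase selectivity scores (S15) were calculated from the panel profiles.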

[4] = target: Tyrosine-protein kinase ABL2 (Homo sapiens) (UniProt P42684); assay: Competitive binding affinity to ABL2 (unknown origin) at 10 uM in presence of ATP relative to control
[5] = target: Tyrosine-protein kinase Fgr (Homo sapiens) (UniProt P09769); assay: Competitive binding affinity to FGR (unknown origin) at 10 uM in presence of ATP relative to control; method in brief: as §1
[6] = target: Mitogen-activated protein kinase 9 (Homo sapiens, UniProt P45984)
[7] = target: Calcium/calmodulin-dependent protein kinase type 1 (Homo sapiens, UniProt Q14012); assay: Competitive binding affinity to CAMK1 (unknown origin) at 10 uM in presence of ATP relative to control
[8] = target: Serine/threonine-protein kinase PAK 5 (Homo sapiens) (UniProt Q9P286); assay: Competitive binding affinity to PAK7/PAK5 (unknown origin) at 10 uM in presence of ATP relative to control; method in brief: as §2
[9] = target: Vascular endothelial growth factor receptor 3 (Homo sapiens) (UniProt P35916); assay: Competitive binding affinity to FLT4 (unknown origin) at 10 uM in presence of ATP relative to control; method in brief: as §1
[10] = target: Calcium/calmodulin-dependent protein kinase kinase 2 (Homo sapiens) (UniProt Q96RR4); assay: Competitive binding affinity to CAMKK2 (unknown origin) at 10 uM in presence of ATP relative to control
[11] = target: Serine/threonine-protein kinase MARK2 (Homo sapiens) (UniProt Q7KZI7); assay: Competitive binding affinity to MARK2 (unknown origin) at 10 uM in presence of ATP relative to control; method in brief: as §2
[12] = target: Serine/threonine-protein kinase PAK 1 (Homo sapiens) (UniProt Q13153); assay: Competitive binding affinity to PAK1 (unknown origin) at 10 uM in presence of ATP relative to control; method in brief: as §2
[13] = target: Tyrosine-protein kinase Fes/Fps (Homo sapiens) (UniProt P07332); assay: Competitive binding affinity to FES (unknown origin) at 10 uM in presence of ATP relative to control; method in brief: as §1
[14] = target: Mast/stem cell growth factor receptor Kit (Homo sapiens) (UniProt P10721); assay: Competitive binding affinity to KIT (unknown origin) at 10 uM in presence of ATP relative to control; method in brief: as §1
[15] = target: MAP kinase-interacting serine/threonine-protein kinase 2 (Homo sapiens) (UniProt Q9HBH9); assay: Competitive binding affinity to MKNK2 (unknown origin) at 10 uM in presence of ATP relative to control; method in brief: as §2
[16] = target: Tyrosine-protein kinase Lck (Homo sapiens) (UniProt P06239); assay: Competitive binding affinity to LCK (unknown origin) at 10 uM in presence of ATP relative to control; method in brief: as §1
[17] = target: Receptor tyrosine-protein kinase erbB-4 (Homo sapiens) (UniProt Q15303); assay: Competitive binding affinity to ERBB4 (unknown origin) at 10 uM in presence of ATP relative to control; method in brief: as §1
[18] = target: Calcium/calmodulin-dependent protein kinase type II subunit gamma (Homo sapiens) (UniProt Q13555); assay: Competitive binding affinity to CAMK2G (unknown origin) at 10 uM in presence of ATP relative to control
[19] = target: Leukocyte tyrosine kinase receptor (Homo sapiens) (UniProt P29376); assay: Competitive binding affinity to LTK (unknown origin) at 10 uM in presence of ATP relative to control; method in brief: as §1
[20] = target: Serine/threonine-protein kinase PAK 4 (Homo sapiens) (UniProt O96013); assay: Competitive binding affinity to PAK4 (unknown origin) at 10 uM in presence of ATP relative to control; method in brief: as §2
[21] = target: Angiopoietin-1 receptor (Homo sapiens) (UniProt Q02763); assay: Competitive binding affinity to TIE2 (unknown origin) at 10 uM in presence of ATP relative to control; method in brief: as §2
[22] = target: Tyrosine-protein kinase JAK1 (Homo sapiens) (UniProt P23458); assay: Competitive binding affinity to JAK1 kinase domain 1 (unknown origin) at 10 uM in presence of ATP relative to control; method in brief: as §1
[23] = target: Myosin light chain kinase 2, skeletal/cardiac muscle (Homo sapiens) (UniProt Q9H1R3); assay: Competitive binding affinity to MYLK2 (unknown origin) at 10 uM in presence of ATP relative to control; method in brief: as §2
[24] = target: Casein kinase I isoform gamma-1 (Homo sapiens) (UniProt Q9HCP0); assay: Competitive binding affinity to CSNK1G1 (unknown origin) at 10 uM in presence of ATP relative to control
[25] = target: BMP-2-inducible protein kinase (Homo sapiens) (UniProt Q9NSY1); assay: Competitive binding affinity to BIKE (unknown origin) at 10 uM in presence of ATP relative to control
[26] = target: cAMP-dependent protein kinase catalytic subunit alpha (Homo sapiens) (UniProt P17612); assay: Competitive binding affinity to PKAC-alpha (unknown origin) at 10 uM in presence of ATP relative to control; method in brief: as §2
[27] = target: Mitogen-activated protein kinase 8 (Homo sapiens, UniProt P45983)
[28] = target: Serine/threonine-protein kinase PAK 3 (Homo sapiens) (UniProt O75914); assay: Competitive binding affinity to PAK3 (unknown origin) at 10 uM in presence of ATP relative to control; method in brief: as §2
[29] = target: Tyrosine-protein kinase ABL1 (Homo sapiens) (UniProt P00519); assay: Competitive binding affinity to ABL1 (unknown origin) at 10 uM in presence of ATP relative to control
[30] = target: Tyrosine-protein kinase BTK (Homo sapiens) (UniProt Q06187); assay: Competitive binding affinity to BTK (unknown origin) at 10 uM in presence of ATP relative to control
[31] = target: Platelet-derived growth factor receptor alpha (Homo sapiens) (UniProt P16234); assay: Competitive binding affinity to PDGFRA (unknown origin) at 10 uM in presence of ATP relative to control; method in brief: as §2

Ephrin type-A receptor 2 (Homo sapiens), sequence (P29317 whole entry): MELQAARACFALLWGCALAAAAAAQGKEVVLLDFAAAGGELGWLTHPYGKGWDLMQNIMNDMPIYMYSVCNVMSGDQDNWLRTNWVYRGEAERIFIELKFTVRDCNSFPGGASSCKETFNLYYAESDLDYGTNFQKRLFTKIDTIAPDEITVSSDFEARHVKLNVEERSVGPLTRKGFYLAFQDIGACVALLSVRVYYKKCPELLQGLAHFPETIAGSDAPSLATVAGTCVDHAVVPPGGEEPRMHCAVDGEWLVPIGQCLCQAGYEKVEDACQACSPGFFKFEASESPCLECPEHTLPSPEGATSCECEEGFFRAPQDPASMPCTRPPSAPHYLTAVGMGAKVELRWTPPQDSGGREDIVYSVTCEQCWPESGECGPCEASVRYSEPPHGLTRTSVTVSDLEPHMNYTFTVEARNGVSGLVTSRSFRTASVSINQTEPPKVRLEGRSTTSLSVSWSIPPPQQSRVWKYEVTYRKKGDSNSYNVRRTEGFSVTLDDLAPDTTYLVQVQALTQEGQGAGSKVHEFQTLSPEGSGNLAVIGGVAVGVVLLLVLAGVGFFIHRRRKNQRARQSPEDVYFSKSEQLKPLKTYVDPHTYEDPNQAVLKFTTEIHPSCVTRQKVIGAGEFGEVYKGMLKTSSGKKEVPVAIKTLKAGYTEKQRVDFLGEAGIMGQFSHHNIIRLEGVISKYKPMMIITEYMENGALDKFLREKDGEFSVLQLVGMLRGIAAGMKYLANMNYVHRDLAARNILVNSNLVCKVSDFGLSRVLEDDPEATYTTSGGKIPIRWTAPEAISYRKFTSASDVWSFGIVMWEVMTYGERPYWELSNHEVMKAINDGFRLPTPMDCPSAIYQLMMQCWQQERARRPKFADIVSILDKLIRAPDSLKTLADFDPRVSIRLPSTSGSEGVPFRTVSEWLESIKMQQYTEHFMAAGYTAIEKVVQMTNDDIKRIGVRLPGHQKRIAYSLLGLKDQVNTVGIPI
Receptor tyrosine-protein kinase erbB-4 (Homo sapiens), sequence (Q15303 whole entry): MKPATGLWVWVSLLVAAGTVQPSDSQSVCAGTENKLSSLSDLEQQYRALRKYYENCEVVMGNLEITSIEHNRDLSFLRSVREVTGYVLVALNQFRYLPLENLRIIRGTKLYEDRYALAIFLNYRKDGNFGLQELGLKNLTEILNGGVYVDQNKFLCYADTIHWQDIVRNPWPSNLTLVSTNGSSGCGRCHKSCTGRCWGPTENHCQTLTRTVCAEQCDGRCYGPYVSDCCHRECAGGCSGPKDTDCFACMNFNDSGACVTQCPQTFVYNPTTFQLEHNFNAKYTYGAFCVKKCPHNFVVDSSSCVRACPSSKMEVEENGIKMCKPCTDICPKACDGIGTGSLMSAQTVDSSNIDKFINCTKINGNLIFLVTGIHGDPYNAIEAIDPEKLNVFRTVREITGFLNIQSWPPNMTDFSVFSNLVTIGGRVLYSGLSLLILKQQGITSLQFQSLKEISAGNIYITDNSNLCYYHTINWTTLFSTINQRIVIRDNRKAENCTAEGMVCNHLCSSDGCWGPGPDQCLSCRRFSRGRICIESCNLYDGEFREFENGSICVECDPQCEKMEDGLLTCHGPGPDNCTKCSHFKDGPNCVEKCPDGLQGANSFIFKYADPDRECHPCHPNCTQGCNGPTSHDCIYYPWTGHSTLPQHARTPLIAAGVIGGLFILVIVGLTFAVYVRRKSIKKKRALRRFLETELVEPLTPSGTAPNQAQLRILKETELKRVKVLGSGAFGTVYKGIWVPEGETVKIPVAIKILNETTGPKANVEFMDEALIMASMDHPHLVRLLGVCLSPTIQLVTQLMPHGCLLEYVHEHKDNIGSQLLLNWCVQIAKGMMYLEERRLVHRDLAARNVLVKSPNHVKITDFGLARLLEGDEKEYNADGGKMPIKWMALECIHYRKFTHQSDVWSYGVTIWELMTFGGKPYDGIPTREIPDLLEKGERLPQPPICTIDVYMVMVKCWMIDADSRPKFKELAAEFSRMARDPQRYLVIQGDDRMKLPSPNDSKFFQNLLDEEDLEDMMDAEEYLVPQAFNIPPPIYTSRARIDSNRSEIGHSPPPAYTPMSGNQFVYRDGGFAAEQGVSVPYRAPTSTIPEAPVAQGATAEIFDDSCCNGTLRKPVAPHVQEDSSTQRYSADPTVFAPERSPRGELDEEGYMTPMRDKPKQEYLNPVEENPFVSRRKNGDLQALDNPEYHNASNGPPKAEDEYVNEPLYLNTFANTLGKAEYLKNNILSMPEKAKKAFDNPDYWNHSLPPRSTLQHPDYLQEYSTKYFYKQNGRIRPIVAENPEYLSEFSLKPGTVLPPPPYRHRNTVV
Leukocyte tyrosine kinase receptor (Homo sapiens), sequence (P29376 whole entry): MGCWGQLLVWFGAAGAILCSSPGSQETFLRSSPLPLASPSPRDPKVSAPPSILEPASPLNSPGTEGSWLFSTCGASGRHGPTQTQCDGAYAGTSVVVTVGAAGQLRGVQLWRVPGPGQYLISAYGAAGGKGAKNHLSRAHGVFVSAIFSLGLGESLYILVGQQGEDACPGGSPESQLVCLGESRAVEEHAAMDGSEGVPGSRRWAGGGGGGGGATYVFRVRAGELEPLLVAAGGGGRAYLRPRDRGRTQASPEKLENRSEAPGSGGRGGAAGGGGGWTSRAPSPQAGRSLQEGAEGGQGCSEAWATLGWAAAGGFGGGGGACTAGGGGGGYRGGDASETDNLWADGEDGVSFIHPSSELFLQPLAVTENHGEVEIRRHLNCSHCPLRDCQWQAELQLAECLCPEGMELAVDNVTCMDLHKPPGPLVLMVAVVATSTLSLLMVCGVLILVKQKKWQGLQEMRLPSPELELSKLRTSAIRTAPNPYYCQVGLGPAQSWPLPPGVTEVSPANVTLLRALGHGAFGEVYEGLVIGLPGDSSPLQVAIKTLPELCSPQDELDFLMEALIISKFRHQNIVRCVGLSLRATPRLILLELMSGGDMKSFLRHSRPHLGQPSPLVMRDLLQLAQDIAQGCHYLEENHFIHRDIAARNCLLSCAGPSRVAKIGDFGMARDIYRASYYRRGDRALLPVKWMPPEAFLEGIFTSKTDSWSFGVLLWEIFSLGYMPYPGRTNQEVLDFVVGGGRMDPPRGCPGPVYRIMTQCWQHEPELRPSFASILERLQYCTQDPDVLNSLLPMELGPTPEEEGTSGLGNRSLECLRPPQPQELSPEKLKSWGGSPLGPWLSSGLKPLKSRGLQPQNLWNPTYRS
Death-associated protein kinase 3, sequence (O43293 whole entry, looked up): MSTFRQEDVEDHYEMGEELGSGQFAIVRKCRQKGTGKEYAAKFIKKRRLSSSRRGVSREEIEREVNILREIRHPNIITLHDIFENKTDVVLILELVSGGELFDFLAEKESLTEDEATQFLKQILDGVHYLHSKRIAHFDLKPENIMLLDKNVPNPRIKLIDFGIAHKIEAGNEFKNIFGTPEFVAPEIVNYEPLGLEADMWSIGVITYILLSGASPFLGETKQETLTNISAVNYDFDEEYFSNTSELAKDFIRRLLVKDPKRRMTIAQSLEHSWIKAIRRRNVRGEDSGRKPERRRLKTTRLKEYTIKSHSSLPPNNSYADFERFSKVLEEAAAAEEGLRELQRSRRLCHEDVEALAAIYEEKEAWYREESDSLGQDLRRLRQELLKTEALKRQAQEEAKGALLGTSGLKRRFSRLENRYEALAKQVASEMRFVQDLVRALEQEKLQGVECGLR
Mast/stem cell growth factor receptor Kit (Homo sapiens), sequence (P10721 whole entry): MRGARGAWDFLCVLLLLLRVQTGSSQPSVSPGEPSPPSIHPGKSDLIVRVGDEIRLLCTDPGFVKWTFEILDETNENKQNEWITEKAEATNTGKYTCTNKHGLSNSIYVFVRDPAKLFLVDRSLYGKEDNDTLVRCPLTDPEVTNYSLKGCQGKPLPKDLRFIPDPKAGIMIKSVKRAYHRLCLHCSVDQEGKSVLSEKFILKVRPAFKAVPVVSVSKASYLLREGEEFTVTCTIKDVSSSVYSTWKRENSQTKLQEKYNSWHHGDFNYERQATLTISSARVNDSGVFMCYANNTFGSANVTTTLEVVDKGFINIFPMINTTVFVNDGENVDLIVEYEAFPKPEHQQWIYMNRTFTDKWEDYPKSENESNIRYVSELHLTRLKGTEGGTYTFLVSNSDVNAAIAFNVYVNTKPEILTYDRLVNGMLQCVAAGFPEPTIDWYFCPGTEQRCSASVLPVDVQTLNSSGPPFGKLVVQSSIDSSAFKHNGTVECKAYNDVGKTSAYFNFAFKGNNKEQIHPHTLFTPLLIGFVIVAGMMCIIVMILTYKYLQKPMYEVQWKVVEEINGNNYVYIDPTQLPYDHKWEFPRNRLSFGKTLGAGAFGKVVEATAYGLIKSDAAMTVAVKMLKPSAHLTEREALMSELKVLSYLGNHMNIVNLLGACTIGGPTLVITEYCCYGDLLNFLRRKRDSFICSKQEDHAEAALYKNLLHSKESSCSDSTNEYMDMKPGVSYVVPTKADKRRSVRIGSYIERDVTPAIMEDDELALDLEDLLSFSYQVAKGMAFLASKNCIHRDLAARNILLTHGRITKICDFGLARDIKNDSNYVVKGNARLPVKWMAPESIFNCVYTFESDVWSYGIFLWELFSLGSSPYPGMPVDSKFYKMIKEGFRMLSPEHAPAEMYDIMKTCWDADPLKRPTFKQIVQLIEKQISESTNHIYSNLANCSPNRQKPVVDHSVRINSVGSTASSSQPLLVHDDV
Casein kinase I isoform gamma-1 (Homo sapiens), sequence (Q9HCP0 whole entry, looked up, canonical isoform): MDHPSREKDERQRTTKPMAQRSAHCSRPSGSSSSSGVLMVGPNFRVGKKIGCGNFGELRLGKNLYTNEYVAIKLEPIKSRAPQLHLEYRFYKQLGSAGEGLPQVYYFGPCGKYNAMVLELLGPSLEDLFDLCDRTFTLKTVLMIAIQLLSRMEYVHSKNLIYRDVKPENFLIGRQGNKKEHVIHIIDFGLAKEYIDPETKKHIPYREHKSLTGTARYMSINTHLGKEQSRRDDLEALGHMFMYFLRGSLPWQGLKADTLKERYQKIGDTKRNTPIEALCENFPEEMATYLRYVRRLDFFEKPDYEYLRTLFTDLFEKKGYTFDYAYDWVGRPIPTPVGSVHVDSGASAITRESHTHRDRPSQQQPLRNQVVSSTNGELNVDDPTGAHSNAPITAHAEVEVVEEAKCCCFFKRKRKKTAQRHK

| Compound | inhibition [1] [%] | inhibition [2] [%] | inhibition [3] [%] | inhibition [4] [%] | inhibition [5] [%] | IC50 [6] [nM] | inhibition [7] [%] | inhibition [8] [%] | inhibition [9] [%] | inhibition [10] [%] | inhibition [11] [%] | inhibition [12] [%] | inhibition [13] [%] | inhibition [14] [%] | inhibition [15] [%] | inhibition [16] [%] | inhibition [17] [%] | inhibition [18] [%] | inhibition [19] [%] | inhibition [20] [%] | further results |
| --- | --- | --- | --- | --- | --- | --- | --- | --- | --- | --- | --- | --- | --- | --- | --- | --- | --- | --- | --- | --- | --- |
| O[C@H]1CC[C@H](Nc2nccc(-c3n[nH]c4ccccc34)n2)CC1 | < 50 | 96 | 85 | < 50 | 80 | 650 | 98 | 86 | 87 | 84 | 88 | 68 | < 50 | 98 | 87 | 87 | < 50 | 88 | 100 | 92 | inhibition [21]: < 50%; inhibition [22]: 99%; inhibition [23]: 84%; inhibition [24]: 92%; inhibition [25]: 99%; inhibition [26]: < 50%; IC50 [27]: 250 nM; inhibition [28]: 99%; inhibition [29]: < 50%; inhibition [30]: < 50%; inhibition [31]: 98% |
| N[C@H]1CC[C@H](Nc2nccc(-n3nnc4ccccc43)n2)CC1 | < 50 | 95 | < 50 | 89 | 80 | 170 | 89 | < 50 | < 50 | 86 | 78 | < 50 | < 50 | 72 | 100 | 81 | < 50 | < 50 | < 50 | < 50 | inhibition [21]: < 50%; inhibition [22]: < 50%; inhibition [23]: 73%; inhibition [24]: 100%; inhibition [25]: 99%; inhibition [26]: < 50%; IC50 [27]: 74 nM; inhibition [28]: 90%; inhibition [29]: < 50%; inhibition [30]: < 50%; inhibition [31]: < 50% |
